# Test results: ChEMBL document CHEMBL1155221, “Identification of novel indanylsulfonamide guanylhydrazones as potent 5-HT6 serotonin receptor antagonists” (J Med Chem, 2009)
# Columns and labels:
# [1] = target: T1, 5-hydroxytryptamine receptor 6 (Homo sapiens, UniProt P50406); assay: Displacement of [3H]LSD from human recombinant 5HT6 receptor expressed in HEK293 cells after 60 mins by liquid scintillation counting; assay type: cell-based
# In short: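 Competition binding on membranes from HEK-293 cells expressing recombinant human 5-HT6 receptor, with [3H]-LSD as radioligand. […] Values are mean ± SEM of three experiments.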
# [2] = target: T1, 5-hydroxytryptamine receptor 6; assay: Inhibition of [3H]LSD binding to human recombinant 5HT6 receptor expressed in HEK293 cells at 100 nM after 60 mins by liquid scintillation counting; assay type: cell-based
# In short: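 Single-point competition at 100 nM test compound against [3H]-LSD on membranes from HEK-293 cells expressing recombinant human 5-HT6 receptor. Percent inhibition of radioligand binding reported.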
# [3] = target: T1, 5-hydroxytryptamine receptor 6; assay: Antagonist activity at human 5HT6 receptor expressed in HEK293F cells assessed as inhibition of 5-HT-stimulated cAMP production at […] after 30 mins by HTRF assay; assay type: functional, cell-based
# In short: (§1)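 HEK-293F cells stably expressing human 5-HT6 receptor. Compounds were tested against 5-HT-stimulated cAMP production, with cAMP read by homogeneous time-resolved fluorescence (HTRF). Antagonism expressed as Imax and IC50. Data are mean ± SEM of three experiments.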
# [4] = target: T1, 5-hydroxytryptamine receptor 6; assay: Antagonist activity at human 5HT6 receptor expressed in HEK293F cells assessed as inhibition of 5-HT-stimulated cAMP production after 30 mins by HTRF assay; assay type: functional, cell-based; in short: as §1
# [5] = target: T1, 5-hydroxytryptamine receptor 6; assay: Displacement of [3H]LSD from human cloned 5HT6 receptor expressed in human HeLa cells; assay type: cell-based
# [6] = target: T1, 5-hydroxytryptamine receptor 6; assay: Antagonist activity at human 5HT6 receptor expressed in HEK293F cells assessed as inhibition of 5-HT-stimulated cAMP production at […] after 30 mins by HTRF assay relative to (+/-)-6-chloro-N-(3-(1-methylpyrrolidin-3-yl)-1H-inden-5-yl)imidazo[2,1-b]thiazole-5-sulfonamide; assay type: functional, cell-based
# [7] = target: T2, Adrenergic receptor alpha-1 (Rattus norvegicus, UniProt P15823+P23944+P43140); assay: Inhibition of rat alpha 1 adrenoceptor
# T2 sequence (P15823 whole entry): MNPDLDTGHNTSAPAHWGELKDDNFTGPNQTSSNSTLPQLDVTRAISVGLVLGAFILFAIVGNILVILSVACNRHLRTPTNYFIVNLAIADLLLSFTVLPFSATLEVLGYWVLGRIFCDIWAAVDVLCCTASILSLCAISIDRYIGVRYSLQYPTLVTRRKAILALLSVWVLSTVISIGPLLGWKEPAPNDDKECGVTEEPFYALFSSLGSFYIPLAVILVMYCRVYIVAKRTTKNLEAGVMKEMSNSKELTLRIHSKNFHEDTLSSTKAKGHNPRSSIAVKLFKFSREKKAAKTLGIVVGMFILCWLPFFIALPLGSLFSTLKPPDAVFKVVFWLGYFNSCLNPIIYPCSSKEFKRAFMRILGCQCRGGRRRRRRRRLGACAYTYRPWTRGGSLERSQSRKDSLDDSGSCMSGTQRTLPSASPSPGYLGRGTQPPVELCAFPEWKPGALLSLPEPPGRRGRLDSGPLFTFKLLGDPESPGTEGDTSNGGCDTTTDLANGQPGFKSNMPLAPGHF
# T2 sequence (P23944 whole entry): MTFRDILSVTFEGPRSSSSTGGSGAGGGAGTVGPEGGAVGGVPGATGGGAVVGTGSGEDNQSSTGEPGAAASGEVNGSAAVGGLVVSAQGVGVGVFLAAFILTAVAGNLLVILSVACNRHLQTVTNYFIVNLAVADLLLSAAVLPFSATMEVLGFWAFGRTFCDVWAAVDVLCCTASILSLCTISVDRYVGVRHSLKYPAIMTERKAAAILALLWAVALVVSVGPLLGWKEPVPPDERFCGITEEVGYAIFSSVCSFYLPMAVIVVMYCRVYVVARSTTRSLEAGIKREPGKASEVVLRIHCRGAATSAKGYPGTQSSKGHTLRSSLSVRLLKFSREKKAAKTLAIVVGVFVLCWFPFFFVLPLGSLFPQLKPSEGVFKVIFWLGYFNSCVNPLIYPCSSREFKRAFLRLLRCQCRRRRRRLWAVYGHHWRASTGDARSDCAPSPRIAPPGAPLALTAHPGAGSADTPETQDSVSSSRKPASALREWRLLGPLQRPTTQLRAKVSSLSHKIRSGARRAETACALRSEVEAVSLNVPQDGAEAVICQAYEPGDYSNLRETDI
# T2 sequence (P43140 whole entry): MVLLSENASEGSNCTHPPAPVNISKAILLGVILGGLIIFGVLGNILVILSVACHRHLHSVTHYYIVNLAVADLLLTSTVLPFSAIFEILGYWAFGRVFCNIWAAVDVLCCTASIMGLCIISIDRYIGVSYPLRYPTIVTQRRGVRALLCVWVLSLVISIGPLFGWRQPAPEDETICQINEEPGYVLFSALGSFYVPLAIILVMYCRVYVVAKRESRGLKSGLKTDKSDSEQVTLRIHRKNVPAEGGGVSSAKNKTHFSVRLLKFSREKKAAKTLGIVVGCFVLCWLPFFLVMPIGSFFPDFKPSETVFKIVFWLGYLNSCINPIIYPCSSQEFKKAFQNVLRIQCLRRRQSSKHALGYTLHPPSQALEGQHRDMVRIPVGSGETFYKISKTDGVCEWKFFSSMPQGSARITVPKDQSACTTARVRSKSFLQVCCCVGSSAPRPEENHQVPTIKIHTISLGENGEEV
# [8] = target: T3, Adrenergic receptor alpha-2 (Homo sapiens, UniProt P08913+P18825+P18089); assay: Inhibition of human alpha 2 adrenoceptor
# T3 sequence (P08913 whole entry): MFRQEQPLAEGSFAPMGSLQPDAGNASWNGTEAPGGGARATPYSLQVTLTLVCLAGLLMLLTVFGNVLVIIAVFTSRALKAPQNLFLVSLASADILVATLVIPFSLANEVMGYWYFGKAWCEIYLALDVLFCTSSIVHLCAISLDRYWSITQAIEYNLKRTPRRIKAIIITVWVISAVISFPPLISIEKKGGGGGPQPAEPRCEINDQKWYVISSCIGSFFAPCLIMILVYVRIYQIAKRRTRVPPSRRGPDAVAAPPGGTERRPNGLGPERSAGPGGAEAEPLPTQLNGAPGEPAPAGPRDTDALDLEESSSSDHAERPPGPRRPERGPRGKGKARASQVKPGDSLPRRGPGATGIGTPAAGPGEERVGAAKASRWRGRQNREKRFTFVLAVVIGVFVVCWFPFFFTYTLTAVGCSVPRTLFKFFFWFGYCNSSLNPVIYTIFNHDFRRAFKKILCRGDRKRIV
# T3 sequence (P18825 whole entry): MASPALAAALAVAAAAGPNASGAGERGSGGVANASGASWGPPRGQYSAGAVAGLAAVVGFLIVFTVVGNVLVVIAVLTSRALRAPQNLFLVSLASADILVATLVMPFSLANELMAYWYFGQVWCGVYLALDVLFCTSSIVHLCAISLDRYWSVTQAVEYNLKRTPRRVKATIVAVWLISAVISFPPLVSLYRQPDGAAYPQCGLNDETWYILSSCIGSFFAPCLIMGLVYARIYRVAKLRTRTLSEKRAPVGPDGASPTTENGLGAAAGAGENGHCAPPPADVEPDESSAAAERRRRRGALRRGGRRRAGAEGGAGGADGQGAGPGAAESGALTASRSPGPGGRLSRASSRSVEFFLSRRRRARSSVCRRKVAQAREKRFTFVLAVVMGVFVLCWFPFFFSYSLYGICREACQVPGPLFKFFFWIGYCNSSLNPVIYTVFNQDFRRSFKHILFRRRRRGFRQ
# T3 sequence (P18089 whole entry): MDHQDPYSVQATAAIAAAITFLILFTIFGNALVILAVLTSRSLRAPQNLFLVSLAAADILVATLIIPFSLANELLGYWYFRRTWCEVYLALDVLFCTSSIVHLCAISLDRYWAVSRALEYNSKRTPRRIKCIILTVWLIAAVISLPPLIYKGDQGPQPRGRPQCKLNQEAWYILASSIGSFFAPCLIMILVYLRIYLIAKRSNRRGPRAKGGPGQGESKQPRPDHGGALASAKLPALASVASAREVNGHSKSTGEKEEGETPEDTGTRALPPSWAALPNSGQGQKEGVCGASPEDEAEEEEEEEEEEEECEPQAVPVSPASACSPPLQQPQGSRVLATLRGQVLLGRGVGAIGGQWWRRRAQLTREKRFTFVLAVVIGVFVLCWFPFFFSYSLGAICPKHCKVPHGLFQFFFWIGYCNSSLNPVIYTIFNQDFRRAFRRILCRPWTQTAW
# [9] = target: T4, 5-hydroxytryptamine receptor 1A (Homo sapiens, UniProt P08908); assay: Inhibition of human 5HT1A receptor
# T4 sequence (P08908 whole entry): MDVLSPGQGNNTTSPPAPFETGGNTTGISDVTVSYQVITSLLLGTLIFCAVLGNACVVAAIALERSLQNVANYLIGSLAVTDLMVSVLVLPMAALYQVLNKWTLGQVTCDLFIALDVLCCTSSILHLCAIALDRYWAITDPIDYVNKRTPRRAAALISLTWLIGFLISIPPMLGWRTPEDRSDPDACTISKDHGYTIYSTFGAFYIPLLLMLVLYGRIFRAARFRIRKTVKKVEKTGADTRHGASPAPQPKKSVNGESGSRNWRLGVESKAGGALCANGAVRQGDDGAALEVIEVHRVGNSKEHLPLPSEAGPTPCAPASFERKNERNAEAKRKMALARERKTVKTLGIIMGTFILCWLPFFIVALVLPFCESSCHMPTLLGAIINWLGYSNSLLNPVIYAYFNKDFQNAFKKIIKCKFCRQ
# [10] = target: T5, 5-hydroxytryptamine receptor 2C (Homo sapiens, UniProt P28335); assay: Inhibition of human 5HT2C receptor
# T5 sequence (P28335 whole entry): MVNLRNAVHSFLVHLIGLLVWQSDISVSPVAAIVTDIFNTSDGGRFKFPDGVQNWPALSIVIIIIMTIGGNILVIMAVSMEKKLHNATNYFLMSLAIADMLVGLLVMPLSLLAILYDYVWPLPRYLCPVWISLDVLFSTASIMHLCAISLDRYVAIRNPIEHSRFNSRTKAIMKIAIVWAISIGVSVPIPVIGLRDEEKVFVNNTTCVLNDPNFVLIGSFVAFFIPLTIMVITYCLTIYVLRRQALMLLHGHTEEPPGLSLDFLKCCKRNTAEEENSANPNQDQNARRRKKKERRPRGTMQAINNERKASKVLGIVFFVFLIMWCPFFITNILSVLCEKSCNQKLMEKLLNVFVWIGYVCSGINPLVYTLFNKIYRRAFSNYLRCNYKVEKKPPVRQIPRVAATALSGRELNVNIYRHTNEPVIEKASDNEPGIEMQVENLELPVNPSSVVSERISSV
# [11] = target: Sodium-dependent serotonin transporter (Homo sapiens, UniProt P31645); assay: Inhibition of human SERT
# Sodium-dependent serotonin transporter, sequence (P31645 whole entry): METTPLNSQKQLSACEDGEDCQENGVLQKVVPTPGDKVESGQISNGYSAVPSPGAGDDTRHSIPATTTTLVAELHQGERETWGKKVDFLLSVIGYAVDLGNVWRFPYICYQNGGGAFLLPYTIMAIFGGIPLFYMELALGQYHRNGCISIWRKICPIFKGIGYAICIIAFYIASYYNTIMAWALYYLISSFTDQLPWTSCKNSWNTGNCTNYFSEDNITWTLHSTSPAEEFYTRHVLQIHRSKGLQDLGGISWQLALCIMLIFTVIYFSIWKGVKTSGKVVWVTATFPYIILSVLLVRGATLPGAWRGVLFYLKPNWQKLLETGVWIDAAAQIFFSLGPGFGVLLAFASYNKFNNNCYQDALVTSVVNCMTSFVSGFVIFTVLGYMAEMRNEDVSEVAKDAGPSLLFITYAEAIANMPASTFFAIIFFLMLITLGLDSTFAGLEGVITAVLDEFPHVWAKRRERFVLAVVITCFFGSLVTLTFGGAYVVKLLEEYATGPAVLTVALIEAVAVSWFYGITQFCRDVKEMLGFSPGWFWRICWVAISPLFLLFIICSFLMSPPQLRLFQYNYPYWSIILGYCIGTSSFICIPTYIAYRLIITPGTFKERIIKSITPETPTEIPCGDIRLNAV
# T1 sequence (P50406 whole entry): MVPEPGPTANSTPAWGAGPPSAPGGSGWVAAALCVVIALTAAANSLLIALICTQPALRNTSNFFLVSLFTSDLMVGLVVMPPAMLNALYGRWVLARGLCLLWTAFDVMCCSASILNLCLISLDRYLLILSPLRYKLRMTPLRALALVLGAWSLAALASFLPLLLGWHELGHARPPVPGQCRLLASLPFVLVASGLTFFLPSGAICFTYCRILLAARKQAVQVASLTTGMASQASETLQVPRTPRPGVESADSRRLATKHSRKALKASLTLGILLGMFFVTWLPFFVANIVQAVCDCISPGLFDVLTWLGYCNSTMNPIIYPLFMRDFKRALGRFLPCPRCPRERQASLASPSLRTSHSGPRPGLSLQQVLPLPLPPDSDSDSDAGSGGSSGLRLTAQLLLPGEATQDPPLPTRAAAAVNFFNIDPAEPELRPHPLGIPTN
Ki [1],inhibition [2],Imax [3],IC50 [4],Ki [5],Imax [6],IC50 [7],IC50 [8],IC50 [9],IC50 [10],IC50 [11],Compound
1.2 nM,> 80%,–,96 nM,–,127%,> 1000 nM,> 1 ×10⁴ nM,> 10000 nM,> 10000 nM,> 10000 nM,Cl.N=C(N)N/N=C1\CCc2ccc(NS(=O)(=O)c3c(Cl)nc4sccn34)cc21
1.6 nM,> 80%,–,58 nM,–,157%,> 1000 nM,> 1000 nM,> 1000 nM,> 1000 nM,> 1000 nM,CC1Cc2ccc(NS(=O)(=O)c3c(Cl)nc4sccn34)cc2/C1=N/NC(=N)N.Cl (racemic)
4.1 nM,> 80%,–,54 nM,–,102%,–,> 1000 nM,> 1000 nM,–,–,CN(c1ccc2c(c1)/C(=N/NC(=N)N)CC2)S(=O)(=O)c1c(Cl)nc2sccn12.Cl

# The next lines start with the compound.
Compound,Ki [1],inhibition [2],Imax [3],IC50 [4],Ki [5],Imax [6],IC50 [7],IC50 [8],IC50 [9],IC50 [10],IC50 [11]
CN1CCC(C2=CCc3ccc(NS(=O)(=O)c4c(Cl)nc5sccn45)cc32)C1 (stereo not drawn),3 nM,> 80%,100%,1580 nM,–,–,–,–,–,–,–
C/C(=N\NC(=N)N)c1cn(S(=O)(=O)c2ccc(N)cc2)c2ccccc12,–,–,–,–,≤ 8 nM,–,–,–,–,–,–
CC1(C)C/C(=N\NC(=N)N)c2cc(NS(=O)(=O)c3c(Cl)nc4sccn34)ccc21.Cl,5.2 nM,> 80%,–,238 nM,–,146%,–,> 1 ×10⁴ nM,> 1000 nM,> 1000 nM,> 10000 nM
Cl.N=C(N)N/N=C1\CCc2cc(NS(=O)(=O)c3c(Cl)nc4sccn34)ccc21,2.6 nM,> 80%,–,47 nM,–,173%,–,> 1000 nM,> 10000 nM,–,–
